Tested on: MS2 coat protein
Assay: apparent Kd, MS2 coat protein; higher = weaker binding; RNA-MaP array; FMN 200 µM where present
Procedure, shortened: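 Stalled E. coli RNA polymerase transcribed the designs on Illumina sequencing-chip clusters. SNAP-549-labelled MS2 coat protein was titrated from 0.7 or 1.5 nM, doubling to 3 µM, without and then with constant ligand, in 100 mM Tris-HCl pH 7.5, 80 mM KCl, 4 mM MgCl2, BSA, DTT, yeast tRNA and Tween-20. Per-cluster binding curves were fitted to green signal normalised to red-channel RNA signal and control-cluster median Fmax. The apparent Kd is the median of the filtered fits.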

[1] = designed as: OFF switch for flavin mononucleotide, no ligand
[2] = ligand present: flavin mononucleotide, designed as: OFF switch for flavin mononucleotide
[3] = designed as: ON switch for flavin mononucleotide, no ligand
[4] = ligand present: flavin mononucleotide, designed as: ON switch for flavin mononucleotide

Sequence	apparent Kd [1]	apparent Kd [2]	apparent Kd [3]	apparent Kd [4]
AUAAAUCAUGUAGGAUAUGCGUGGCGAAGCUAUGCAGAAGGACAUGAGGAUCACCCAUGUUUUUCCGUCUGCGUACAGACGGAA	308 nM	147 nM	–	–
UCAGGCUUCGAGAAGGACAUGAGGAUCACCCAUGUUAACAUGAAGCAGCCGUGAGGCUGCAUCAUGUAGGAUAUCGGAGUCUGC	5.44 nM	6.09 nM	–	–
AGGUAACAUGAGGAUCACCCAUGUCAGGAUAUCAUGAAGAGUAGAUUAGAGGAGAGGUUGAGAAGGGACUAUAU	59.9 nM	35.3 nM	–	–
ACGUUUAAUACAGGAUAUGUUCUUAUACUAUAGAUUGGUUAUUACUUAAUUACAGAAGGGUAGAACAUGAGGAUCACCCAUGUA	–	–	507 nM	261 nM
UCCCGUUGUCAGAAGGCUCCUCGGAACCCGAGGAGAGGAUAUGACACAUGAGGAUCACCCAUGUGCCCGGUCGUGACAAAGGUG	13.4 nM	146 nM	–	–
UCUACAUAAAUUCAUCAAUACAGUAAGGAUAUGAGAUACAUGAGGAUCACCCAUGUGCAUGUGAAUUAGAAGGUACAAUUAACU	14.4 nM	12 nM	–	–
AGAAAAUAUGGGUAGGAUAUAUAAAGAGAAACAUGAGGAUCACCCAUGUAAAGACGAGAGUCAAAAUAGAAGGACUAAAGAAAGAA	–	–	76 nM	59.6 nM
GUUUUGAUAGGAUAUACAUGAGGAUCACCCAUGUCCCACCCGUUACCUCUGACCCUAUGUAGAAGGAUCGUUUG	34.3 nM	26.4 nM	–	–
AAAAGGUUAGGAUAUGCCCGCCGGGUGGGAAGGCCGGGUGGGUAGAAGGGACAUGAGGAUCACCCAUGUAAAAA	48.6 nM	20 nM	–	–
AAGUAGGAAGGAUAUACAUGGAUAUACAUUCAUGUGGACCUACAUGAGGAUCACCCAUGUAGAAGGUCCUAAUA	18.1 nM	12.1 nM	–	–
ACUUCACAUGAGGAUCACCCAUGUCAGGCCGGACUAGGAUAUUAUCAUGCAGCGUGACAGUGAGAAGGAGUUGGAU	–	–	162 nM	188 nM
GCACGGUAUGUAGGAUAUGCAUAGCAUUGCUAUGCAGAAGGACAUGAGGAUCACCCAUGUAUGUAUUCCAUACUAAUCCCGUGA	5.72 nM	5.98 nM	–	–
AUAGUGGUUUUCUGGAUGUUGAACAUGAGGAUCACCCAUGUAGAGGAUAUCCACGGAAAUCCGUAGGAGAAGGCUGGUGGAAAA	15.6 nM	26.7 nM	–	–
UGGUACUAGGGAGGAUAUGGGAAGAUACAUGAGGAUCACCCAUGUUUAAGAAUGCCGAUAGGCAACUAGAAGGCCCUAGUACCU	–	–	406 nM	18.7 nM
AAAAAACAUGAGGAUCACCCAUGUGAGGAUAUCUGUAUCCAAAAGGAAGUGUAGGAUCGGAGAAGGCACUAGGA	53.9 nM	83.2 nM	–	–
UUGGACGUCGUAGGAUAUGUAGGAUAUUCCUACAUGAGGAUCACCCAUGUUGACAUCGAAGAAGGACAGAAGGACGAUGUCCAU	–	–	88 nM	5.29 nM
GGUUGGCGAGGAUAUACAUGAGGAUCACCCAUGUGAGAGAAAAAAGUGAGGAAGAAAAGUAGAAGGCGCUGACG	28.1 nM	123 nM	–	–
GGGUACAUCGGAGGAUAUCAUGUAAAUACAUGAGGAUCACCCAUGUCGAUGGAGACAUCAGAGAUUGAGAAGGCCGAUGUACCG	–	–	14.9 nM	6.15 nM
UGUCUGAUCUAAUAACAUGAGGAUCACCCAUGUGUUCACAACUAGGAUAUCGAUUAUUAAAACGUCGAGAAGGAGUAUACAUUA	34.5 nM	43.6 nM	–	–
GAUUCACAUGAGGAUCACCCAUGUGAGGAUAUAGUGCAGGAGGCGGAUAUCCACCUCUCUAGAAGGCACACGGG	21.8 nM	24.1 nM	–	–
UUCGGCGCAGGAUAUACAGUUCUGUGUUGAAUCGGCGCGGGACAUGAGGAUCACCCAUGUAGAAGGGUGUUGAA	1160 nM	578 nM	–	–
AGAAUGGGCGAGAAGGGAGUACAUGAGGAUCACCCAUGUGGUUCAUGGUGCUCAGGAUAUCGAUAGACCAAGGAGCGUCUUUGG	20.1 nM	140 nM	–	–
AGAUGGCGAGGAUAUACAUGAGGAUCACCCAUGUGAAGAAUAAUAGUGAGGAAGAAAAGUAGAAGGCGCUGUCA	45.5 nM	209 nM	–	–
GUAGCAUACCGAGGAUAUCUAUACCGGAAACGGACAUGAGGAUCACCCAUGUGGCGAAAGCCUUGGGAGAAGGCGGAAUGCUAC	–	–	20.8 nM	11.6 nM
UUUUUGUUCAAGAAGGAUGUUUUAGUUUAGAUCAUAGGAUAUUGAUAUAUUGUAGACUCAUGUAACAUGAGGAUCACCCAUGUA	–	–	101 nM	65.4 nM
GUCAGCUCGUGAGGAUAUACAUGUGCUGGAAACAGCACUAAAGUUUUCACAUGAGGAUCACCCAUGUAGAAGGCACGAGCUGAU	15.8 nM	35.2 nM	–	–
AAAACGUCAGGAUAUCCAAUAUAUGACAUGAGGAUCACCCAUGUUUCCACUCGUACCUCCGGAGAAGGGACUUUUU	42.6 nM	39.4 nM	–	–
UUGGACAGCUAGAGCUGCUAAGUACAUGAGGAUCACCCAUGUCAGGAUAUCCUUCCGCAAUGCGAGGAGAAGGGACAGGGUCCC	75.4 nM	179 nM	–	–

Sequence	apparent Kd [1]	apparent Kd [2]	apparent Kd [3]	apparent Kd [4]
UUGAGGUGCAAGAAGGAUCACAUGAGGAUCACCCAUGUCAUGUGAAGUCUCGAGAUUUUAUAUGGAUAGGAUAUUGCACCGAAC	–	–	263 nM	41.2 nM
GUAGCAACAUGAGGAUCACCCAUGUAGGAUAUCGCUAUUGUAAUCAUGAAACAUGAUUACAAUAGCGAGAAGGACAUAUGCUAG	14.9 nM	12.8 nM	–	–
GGAUAGGACAGAGGAUAUACGUGCUAGAGAGACUAGCAAAAUUUCCUCACAUGAGGAUCACCCAUGUAGAAGGCUGUCCUAUCG	16.3 nM	432 nM	–	–
AACUCAGCAGGAUAUACAUACAAAUCCAUCAUGCCGUUUGAACAUGAGGAUCACCCAUGUAGAAGGGCUCACAC	28.7 nM	51.5 nM	–	–
CCCAUGUUAGGAUAUAUGGAAGGGCGGACGGGCGCCCUUAGGUAGAAGGAACAUGAGGAUCACCCAUGUAAUAA	171 nM	161 nM	–	–
GAGUAGGGAGGAUAUACGUGCUCAAUCCCGGAAAGCGGGAAACAUGAGGAUCACCCAUGUAGAAGGCCCAUAAA	82.1 nM	46.4 nM	–	–
GUUUCGUGAGGAUAUGUGGCUUCGAUCGUGCGAAGAAGGCUACAGAAGGCACAUGAGGAUCACCCAUGUUCCUC	85.7 nM	592 nM	–	–
UCAUUUCAGUAAGGAUAUUAAUUCAUGACGAUACAUGAGGAUCACCCAUGUUAAGAAGGUACUAAUACAAAUAAUGCAUUGUUC	12.4 nM	11.2 nM	–	–
AACAGUAGAGGAUAUACAUGAGGAUCACCCAUGUGAGAUUUAAGUGGCGUACCACAAAGUAGAAGGCUACUGGA	36.2 nM	161 nM	–	–
UUUUUUGUUGUGAGGAUAUCGUUGUGGAUGUGGAUCGAGAAGGCACAUGAGGAUCACCCAUGUUUGUUGUGGUU	102 nM	158 nM	–	–
GUUUAUUUACAGAAGGUGUUUUACAUGAGGAUCACCCAUGUUUAAAUUUAUAAAGAAUUUAUUUACAAGGAUAUGUACAAUUUU	–	–	34.1 nM	19 nM
GGAUAGGCCAGAGGAUAUACGUGCUAGAGAUACUAGCAAAAUUUCCUCACAUGAGGAUCACCCAUGUAGAAGGCUGUCCUAUCG	7.31 nM	49.9 nM	–	–
CCUCGUCACAUUAACAUGAGGAUCACCCAUGUCAAAAGACAUGAGGAUAUGCAUCCUAAUUGGAUGCAGAAGGCAUGGACGAGG	–	–	474 nM	36.5 nM
GGUGCCAUGUAGAAGGCAGAUCUGAUUCAGAUCUGAGGAUAUACAUGAGGAUCACCCAUGUAAAGCCACCGCACGAGAGUGCAA	70.2 nM	190 nM	–	–
AUUAUAAUUGAAGGAUAUCUAUAUCCAACAUGAGGAUCACCCAUGUUGAGGAUCACCCAUGUAAAGGAGAAGGUUAAUUAUAAU	–	–	–	24.6 nM
UGAAUCAAUACAGGAUAUGGUGACGCACAUGAGGAUCACCCAUGUCCGCAGCGUGCUCAGCACGCCCAGAAGGGUAUUGAUCCG	–	–	–	84.8 nM
UGUAUGGACAGAGGAUAUACAGAUAGGAUCUACUAUCAAACAGUCCUGACAUGAGGAUCACCCAUGUAGAAGGCUGUCCAUACU	22.8 nM	105 nM	–	–
GAUGGCUUAGGAUAUCAAAGUUACCACAUGAGGAUCACCCAUGUAUGGGAGAUGGAUAAAUGAGAAGGAGGGUGUU	174 nM	133 nM	–	–
GACUUGUUAGGAUAUCUUACAUUUGCAUCAUAGUAACCAUUGGAGAAGGGACAUGAGGAUCACCCAUGUUUGGA	31.6 nM	30.1 nM	–	–
GCGAUUGCGUAGAAGGUACUAUAUAAUACACUGUAAGGAUAUACAUACAUGAGGAUCACCCAUGUAAAUGGAAUUUGCAAUCGC	–	–	6.93 nM	6.41 nM
UGGUUCCUGCAGAAGGUGUAGGCGACUUGCUUGCAAGGAUAUGCACAUGAGGAUCACCCAUGUAGCUAAAAGUUUGCAACGUGG	12.8 nM	65.1 nM	–	–
GUGGACGUCGUAGGAUAUGUAGGAUAUUCCUACAUGAGGAUCACCCAUGUUGACAUGGAAGAAGGACAGAAGGACGAUGUCCAU	–	–	262 nM	4.51 nM
AUAUUGUGAGGAUAUGAACUUAGUAUCGAAAGAUACUAAGAUCAGAAGGCACAUGAGGAUCACCCAUGUUUCUC	77.5 nM	402 nM	–	–
CGCACUGAUAGAGGAUAUGUUUAACAUGAGGAUCACCCAUGUGUACAAGUAUCAAUAUUUAUCAAACAGAAGGCUAUUAGUGCG	4.84 nM	3.88 nM	–	–
CCAUGCGGAUGAGGAUAUUCAUUUAUGAGGAUAGAAGAAGGCAUACAUGAGGAUCACCCAUGUAUACGCAUGAGGAUCCCUUAC	34.2 nM	27.2 nM	–	–
GGUACUCAAAGAGUACCAAUACGAACAUGAGGAUCACCCAUGUAGGAUAUGCUACUCAAAGAGUAGCAGAAGGACAUGUGCCUU	31.4 nM	252 nM	–	–
CAGCGCUGUCGAGAGGAUAUGCGGUGAUGGACAUGAGGAUCACCCAUGUUAGCGAUGGCAUUACGGUAGAAGGCUCUACAGCUGC	–	–	40.3 nM	16.4 nM
